The values that follow come from ChEMBL document CHEMBL1127591, “Novel prodrugs of alkylating agents derived from 2-fluoro- and 3-fluorobenzoic acids for antibody-directed enzyme prodrug therapy” (J Med Chem, 1994).

The test system of data set [1] is LS174T. Put plainly: Compound was evaluated for its cytotoxicity without carboxypeptidase G2 in the colorectal cell line LS174T for 1 hour. The conditions noted are these: Homo sapiens. It is filed as functional, cell-based. In outline:
(§1)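 LS174T cells (2.5 × 10³/well) in DMEM + 10% FCS, 5% CO2, 37 °C. Exposed once for 1 h to six concentrations (1–800 μM), with or without CPG2 (6 units/mL final). Compounds and enzyme were freshly prepared. Cells washed three times, regrown 6 days, then fixed and stained. Viable-cell protein read by sulforhodamine B against untreated controls. Octuplicate wells.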

Data set [2] in a line: Kinetics of potential prodrugs as substrates for carboxypeptidase G2 was determined and reported as apparent second order constant. It is filed as ADME. The gist of the method: (§2)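 CPG2 cleavage of the benzoylglutamate amide bond in 100 mM Tris/HCl pH 7.3 with 260 μM ZnCl2 at 37 °C in a thermostated spectrophotometer. Absorbance fall was read at the wavelength of maximal prodrug–parent difference, chosen from 240–400 nm scans. Substrate 0.1–100 μM, CPG2 (0.01–1.0 unit) held constant per run. Michaelis–Menten fit. Duplicates.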

Data set [3] in a line: Chemical half-life in percholate at 37 degree was determined. It is filed as ADME. The conditions noted are these: perchlorate solution. In outline:
(§3)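 Sodium perchlorate (0.1 M) at 37 °C. Hydrolysis was followed to effective completion by titrating the released acid with 0.01 M NaOH under N2 on an automatic titrator held at pH 7.4. Each compound was run at least twice, and t1/2 is the mean of all determinations.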

Data set [4] relates to LS174T. Briefly: Compound was evaluated for its cytotoxicity with carboxypeptidase G2 in the colorectal cell line LS174T for 1 hour. It is filed as functional, cell-based. To be noted: Homo sapiens. In outline:
as §1

Data set [5] is described as follows: Kinetics of potential prodrugs as substrates for carboxypeptidase G2 was determined and reported as Michaelis-Menten constant. It is filed as ADME. In outline: as §2
A short description of data set [6]: Kinetics of potential prodrugs as substrates for carboxypeptidase G2 was determined and reported as first order constant. It is filed as ADME. The gist of the method:
as §2

Data set [7] is described as follows: Chemical half-life in percholate at 37 degree Centigrade. The conditions noted are these: perchlorate solution. It is filed as ADME. In outline:
as §3

A value given as a limit tells only on which side of the number the result lay.

Turning to `O=C(O)CC[C@H](NC(=O)c1ccc(N(CCCl)CCCl)c(F)c1)C(=O)O`, the IC50 in the data set on LS174T [1] was above 800 µM; in the data set on LS174T [4], 390 µM. Moreover, the “k cat/Km” value in data set [2] stood at 1.03e+08 M⁻¹ s⁻¹. For the same compound, in data set [3], the half-life is 2.45 h. In data set [5], the Michaelis-Menten constant (Km) was 10 µM. In addition, the k cat in data set [6] is 1028 s⁻¹.

Consider `CS(=O)(=O)OCCN(CCOS(C)(=O)=O)c1ccc(C(=O)N[C@@H](CCC(=O)O)C(=O)O)cc1F`, for which the “k cat/Km” value in data set [2] stood at 3.3e+07 M⁻¹ s⁻¹. Moreover, in data set [3], the half-life was determined as 0.15 h. Also, in data set [5], the Km amounted to 17 µM. Moreover, the k cat in data set [6] amounted to 565 s⁻¹.

In data set [7], `CS(=O)(=O)OCCN(CCOS(C)(=O)=O)c1ccc(C(=O)N[C@@H](CCC(=O)O)C(=O)O)cc1` gave a half-life of 0.7 h.

Consider `CS(=O)(=O)OCCN(CCCl)c1ccc(C(=O)O)c(F)c1`, for which the IC50 with LS174T [1] was above 800 µM. Also, the half-life in data set [3] was 3.2 h.

With `CS(=O)(=O)OCCN(CCCl)c1ccc(C(=O)N[C@@H](CCC(=O)O)C(=O)O)cc1`, the “k cat/Km” value in data set [2] came to 1.71e+08 M⁻¹ s⁻¹. Also, the half-life in data set [3] was found to be 16.4 h. This compound registered a 50% inhibitory concentration (IC50) in the data set on LS174T [4] of 200 µM. For the same compound, the Km in data set [5] was 3.4 µM. In addition, the k cat in data set [6] worked out at 583 s⁻¹.

As to `CS(=O)(=O)OCCN(CCOS(C)(=O)=O)c1ccc(C(=O)O)cc1F`, in the data set on LS174T [1], half-maximal inhibition (IC50) required 480 µM. In data set [3], this compound yielded a half-life of 0.0317 h.

As to `O=C(O)CC[C@H](NC(=O)c1ccc(N(CCCl)CCCl)cc1)C(=O)O`, in data set [3], the half-life worked out at 19.3 h.

Regarding `CS(=O)(=O)OCCN(CCCl)c1ccc(C(=O)N[C@@H](CCC(=O)O)C(=O)O)cc1F`, the “k cat/Km” value in data set [2] was 1.02e+08 M⁻¹ s⁻¹. In data set [3], this compound returned a half-life of 2.03 h. For the same compound, in data set [5], the Km was 6 µM. The k cat in data set [6] is 614 s⁻¹.

`CS(=O)(=O)OCCN(CCCl)c1ccc(C(=O)O)cc1F`: the IC50 in the data set on LS174T [1] stood at 280 µM. In data set [3], this compound returned a half-life of 0.04 h.

For `O=C(O)CC[C@H](NC(=O)c1ccc(N(CCCl)CCCl)cc1F)C(=O)O`, the IC50 in the data set on LS174T [1] and in the data set on LS174T [4] was above 800 µM throughout. For the same compound, in data set [2], the “k cat/Km” value turned out to be 3.1e+07 M⁻¹ s⁻¹. Further, the Michaelis constant (Km) in data set [5] was 15 µM. Also, the k cat in data set [6] was found to be 462 s⁻¹.

For the compound `CS(=O)(=O)OCCN(CCCl)c1ccc(C(=O)N[C@@H](CCC(=O)O)C(=O)O)c(F)c1`, the “k cat/Km” value in data set [2] was 1.9e+07 M⁻¹ s⁻¹. For the same compound, the Km in data set [5] turned out to be 11 µM. Further, in data set [6], the k cat was 213 s⁻¹.

In the case of `CS(=O)(=O)OCCN(CCCl)c1ccc(C(=O)O)cc1`, in the data set with LS174T [1], the half-inhibitory concentration (IC50) was 185 µM. The half-life in data set [3] amounted to 0.967 h.

Broadly, the IC50 is the concentration that gives 50% inhibition. High values mean weaker potency in that assay, low ones greater potency in that assay. The half-life is the time in which the quantity being followed falls by half. Usually Km stands for the concentration of substrate that gives half-maximal velocity.
